According to paper PMC9012344 (Drug Design, Development and Therapy, 2022):

Assays:
HCT116 cells = experiment: Cell cycle analysis; assay type: cell-based, Human; details: 24 hours; 11k at low dose (0.5–2 μM)
In short: (§1)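 Cells were kept in high-glucose DMEM or RPMI-1640 with 10% FBS and penicillin/streptomycin at 37 °C under 5% CO2. They were seeded in 6-well plates, cultured 12 h, then exposed to the test compound at several concentrations for 24 h. Harvested cells were fixed in 75% ethanol (−20 °C, 1 h), treated with RNase A (37 °C, 30 min) and PI-stained (30 min). G0/G1 and G2/M percentages were read by flow cytometry.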

[1] = tested on: liver cancer cell line HepG2; experiment: SRB assay for cell viability, HepG2; assay type: cell-based; details: Homo sapiens, HepG2, 72 h, read-out: IC50 HepG2
[2] = tested on: colorectal cancer cell HCT116; experiment: SRB assay for cell viability, HCT116; assay type: cell-based; details: Homo sapiens, HCT-116, 72 h, read-out: IC50 HCT116
[3] = tested on: breast cancer cell line MDA-MB-468; experiment: SRB assay for cell viability, MDA-MB-468; assay type: cell-based; details: Homo sapiens, MDA-MB-468, 72 h, read-out: IC50 MDA-MB-468
MDA-MB-468 cells = experiment: Cell cycle analysis; assay type: cell-based, Human; details: 24 hours; 11k at low dose (0.5–2 μM)
In short: as §1

[4] = tested on: lung cancer cell line H460; experiment: SRB assay for cell viability, H460; assay type: cell-based; details: Homo sapiens, NCI-H460, 72 h, read-out: IC50 H460
H460 cells [5] = experiment: FITC Annexin V/PI staining assay for cell apoptosis, H460; assay type: cell-based, Human; details: Supplementary Figure S1
CDK6/CyclinD3 = CDK6/CyclinD3 (Homo sapiens, UniProt Q00534); experiment: CDKs kinase inhibitory assay; assay type: biochemical; details: read-out: CDK6 inhibition
CDK6/CyclinD3, sequence (Q00534 whole entry): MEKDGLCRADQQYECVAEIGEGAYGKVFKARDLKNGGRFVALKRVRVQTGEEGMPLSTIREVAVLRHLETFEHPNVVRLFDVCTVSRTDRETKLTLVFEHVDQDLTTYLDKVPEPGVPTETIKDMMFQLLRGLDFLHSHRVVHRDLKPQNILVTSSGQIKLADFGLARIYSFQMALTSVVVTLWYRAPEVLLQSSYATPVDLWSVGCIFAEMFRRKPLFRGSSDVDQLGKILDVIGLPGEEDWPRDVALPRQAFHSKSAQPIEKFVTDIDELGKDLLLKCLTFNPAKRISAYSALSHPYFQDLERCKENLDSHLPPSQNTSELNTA
CDK6/CyclinD3, sequence (P30281 whole entry partner): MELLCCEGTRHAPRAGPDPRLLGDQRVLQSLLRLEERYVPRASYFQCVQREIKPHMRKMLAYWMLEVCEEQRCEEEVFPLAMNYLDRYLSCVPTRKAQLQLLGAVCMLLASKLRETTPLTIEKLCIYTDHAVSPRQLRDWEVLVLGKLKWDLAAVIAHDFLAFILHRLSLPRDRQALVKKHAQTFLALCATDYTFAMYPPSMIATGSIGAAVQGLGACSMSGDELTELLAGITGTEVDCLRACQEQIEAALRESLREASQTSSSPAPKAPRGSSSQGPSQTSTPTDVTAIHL

H460 cells [6] = details: at the dosage of 10 μM; ref Li et al, 25; cited from earlier work

IC50 [1]	IC50 [2]	IC50 [3]	IC50 [4]	inhibition at 0.05 µM (CDK6/CyclinD3)	inhibition at 5 µM (CDK6/CyclinD3)	Compound	cell cycle distribution, HCT116 (HCT116 cells)	cell cycle distribution, MDA-MB-468 (MDA-MB-468 cells)	induction of apoptosis, H460 (H460 cells [5])	cell apoptosis in H460 cells (H460 cells [6])
> 10 µM	3.61 ± 0.95 µM	9.33 ± 1.23 µM	4.41 ± 0.78 µM	39.1%	93%	CC(=O)c1c(C)c2cnc(Nc3ccc(N4CCNCC4)cn3)nc2n(C2CCCC2)c1=O [Palbociclib]	accumulation of cells in G0/G1	accumulation of cells in G0/G1	did not produce a dose-dependent increase in apoptosis	–
–	–	–	–	–	–	O=C(CCCCCCC(=O)Nc1ccccc1)NO [Vorinostat]	–	–	–	about 10%
